Each block holds one compound with its values, some of them ahead of it.
Assays:
NCI-H460 [1] = experiment: Antiproliferative activity against human H460 cells after 1 hr of drug exposure measured after 72 hrs; format: functional, cell-based
Outline: (§1)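 Growth inhibition after 1-h drug exposure; IC50 is the concentration giving 50% reduction of cell growth versus untreated controls. Values are means ± SD from at least three experiments.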

Mus musculus [2] = experiment: Toxicity in human CoBa cells xenografted athymic mouse assessed as loss of body weight at 2 mg/kg, po administered in q4dx4 schedule; format: organism-based; design: dose 2 mg/kg, route oral; conditions: in vivo
Outline: (§2)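 Mice bearing subcutaneous CoBa colon carcinoma were treated on a q4dx4 schedule, orally or, for CPT11, at 50 mg/kg. Body weight loss % is the loss induced by drug treatment.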

Mus musculus [3] = experiment: Toxicity in human CoBa cells xenografted athymic mouse assessed as survival at 2 mg/kg, po administered in q4dx4 schedule; format: organism-based; design: dose 2 mg/kg, route oral; conditions: in vivo
Outline: (§3)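 Mice carried subcutaneous human tumor xenografts (CoBa, MKN-28 or Panc-1). They were dosed orally on an intermittent q4dx4 schedule, which was also used to set the maximum tolerated dose. Toxicity was scored as lethal toxicity, given as dead/treated mice. Drug-induced % body weight loss was also recorded.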

HT-29 [4] = experiment: Antiproliferative activity against human HT29 cells after 1 hr of drug exposure measured after 72 hrs; format: functional, cell-based; outline: as §1
HT-29 [5] = experiment: Antiproliferative activity against BCRP overexpressing mitoxantrone-resistant human HT29 cells after 1 hr of drug exposure measured after 72 hrs; format: functional, cell-based; outline: as §1
[6] = Antitumor activity against human CoBa cells xenografted in athymic mouse assessed as inhibition of tumor volume at 2 mg/kg, po administered in q4dx4 schedule; format: functional
Outline: (§4)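 Human tumor xenografts (CoBa colon, MKN-28 gastric, Panc-1 pancreatic) grown subcutaneously in mice. Drug given orally on an intermittent q4dx4 schedule. Read-out is % tumor volume inhibition in treated versus control mice. Complete responses were scored as tumor disappearance lasting at least ten days.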

HT-29 [7] = experiment: Resistant index, ratio of IC50 for BCRP overexpressing mitoxantrone-resistant human HT29 cells to IC50 for human HT29 cells; format: functional
Outline: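 Resistance index in HT29/mit, the BCRP-overexpressing subline. IC50 values come from the 1-h exposure growth inhibition assay, as 50% growth reduction versus untreated controls.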

NCI-H460 [8] = experiment: Antiproliferative activity against human H460 cells after 2 hrs of drug exposure measured after 72 hrs; format: functional, cell-based
Outline: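 Growth inhibition with IC50 taken after 2-h drug exposure, as the concentration giving 50% reduction of cell growth versus untreated controls.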

Mus musculus [9] = experiment: Toxicity in human MKN28 cells xenografted athymic mouse assessed as survival at 6 mg/kg, po administered in q4dx4 schedule; format: organism-based, MKN-28; design: dose 6 mg/kg, route oral; conditions: in vivo; outline: as §3
MKN-28 [10] = experiment: Antitumor activity against human MKN28 cells xenografted athymic mouse assessed as inhibition of tumor volume at 12 mg/kg, po administered in q4dx4 schedule; format: functional
Outline: (§5)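 Oral dosing on an intermittent q4dx4 schedule in mice bearing MKN-28 gastric carcinoma xenografts. Tumor volume inhibition % is relative to controls. Body weight loss % is the loss induced by drug treatment.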

Mus musculus [11] = experiment: Toxicity in human MKN28 cells xenografted athymic mouse assessed as survival at 3 mg/kg, po administered in q4dx4 schedule; format: organism-based, MKN-28; design: dose 3 mg/kg, route oral; conditions: in vivo; outline: as §3
Mus musculus [12] = experiment: Toxicity in human Panc1 cells xenografted athymic mouse assessed as survival at 14 mg/kg, po administered in q4dx4 schedule; format: organism-based, PANC-1; design: dose 14 mg/kg, route oral; conditions: in vivo; outline: as §3
[13] = Toxicity in po dosed human MKN28 cells xenografted athymic mouse administered in q4dx4 schedule; format: organism-based, MKN-28; conditions: in vivo
PANC-1 [14] = experiment: Antitumor activity against human Panc1 cells xenografted athymic mouse assessed as inhibition of tumor volume at 15 mg/kg, po administered in q4dx4 schedule; format: functional; outline: as §4
Mus musculus [15] = experiment: Toxicity in human MKN28 cells xenografted athymic mouse assessed as loss of body weight at 12 mg/kg, po administered in q4dx4 schedule; format: organism-based, MKN-28; design: dose 12 mg/kg, route oral; conditions: in vivo; outline: as §5
Mus musculus [16] = experiment: Toxicity in human MKN28 cells xenografted athymic mouse assessed as survival at 12 mg/kg, po administered in q4dx4 schedule; format: organism-based, MKN-28; design: dose 12 mg/kg, route oral; conditions: in vivo; outline: as §3
Mus musculus [17] = experiment: Toxicity in human CoBa cells xenografted athymic mouse assessed as survival at 15 mg/kg, po administered in q4dx4 schedule; format: organism-based; design: dose 15 mg/kg, route oral; conditions: in vivo; outline: as §3
Mus musculus [18] = experiment: Toxicity in human CoBa cells xenografted athymic mouse assessed as loss of body weight at 15 mg/kg, po administered in q4dx4 schedule; format: organism-based; design: dose 15 mg/kg, route oral; conditions: in vivo; outline: as §2
Mus musculus [19] = experiment: Toxicity in human CoBa cells xenografted athymic mouse assessed as loss of body weight at 20 mg/kg, po administered in q4dx4 schedule; format: organism-based; design: dose 20 mg/kg, route oral; conditions: in vivo; outline: as §2
Mus musculus [20] = experiment: Toxicity in human Panc1 cells xenografted athymic mouse assessed as loss of body weight at 15 mg/kg, po administered in q4dx4 schedule; format: organism-based, PANC-1; design: dose 15 mg/kg, route oral; conditions: in vivo
[21] = Antitumor activity against human CoBa cells xenografted athymic mouse assessed as inhibition of tumor volume at 15 mg/kg, po administered in q4dx4 schedule; format: functional; outline: as §4
Mus musculus [22] = experiment: Toxicity in human MKN28 cells xenografted athymic mouse assessed as loss of body weight at 3 mg/kg, po administered in q4dx4 schedule; format: organism-based, MKN-28; design: dose 3 mg/kg, route oral; conditions: in vivo; outline: as §5
PANC-1 [23] = experiment: Antitumor activity against human Panc1 cells xenografted athymic mouse assessed as inhibition of tumor volume at 14 mg/kg, po administered in q4dx4 schedule; format: functional; outline: as §4
MKN-28 [24] = experiment: Antitumor activity against human MKN28 cells xenografted athymic mouse assessed as inhibition of tumor volume at 3 mg/kg, po administered in q4dx4 schedule; format: functional; outline: as §5
MKN-28 [25] = experiment: Antitumor activity against human MKN28 cells xenografted athymic mouse assessed as inhibition of tumor volume at 6 mg/kg, po administered in q4dx4 schedule; format: functional; outline: as §5
Mus musculus [26] = experiment: Toxicity in human MKN28 cells xenografted athymic mouse assessed as loss of body weight at 6 mg/kg, po administered in q4dx4 schedule; format: organism-based, MKN-28; design: dose 6 mg/kg, route oral; conditions: in vivo; outline: as §5
Mus musculus [27] = experiment: Toxicity in human Panc1 cells xenografted athymic mouse assessed as loss of body weight at 14 mg/kg, po administered in q4dx4 schedule; format: organism-based, PANC-1; design: dose 14 mg/kg, route oral; conditions: in vivo

Compound: CC[C@@]1(O)C(=O)OCc2c1cc1n(c2=O)Cc2c-1nc1ccccc1c2/C=N/OC(C)(C)C [GIMATECAN]
IC50 (NCI-H460 [1]): 20 nM
Activity (Mus musculus [2]): 18%
Activity (Mus musculus [3]): Non-toxic
IC50 (HT-29 [4]): 56 nM
IC50 (HT-29 [5]): 70 nM
LCK [6]: 1.1
inhibition in vivo at 2 mg/kg ([6]; Homo sapiens, CoBa): 90%
Ratio IC50 (HT-29 [7]): 1.2
IC50 (NCI-H460 [8]): 15 nM

IC50 (NCI-H460 [8]): 1.8 nM
Compound: CC[C@@]1(O)CC(=O)OCc2c1cc1n(c2=O)Cc2c-1nc1ccccc1c2/C=N/OC(C)(C)C

Compound: CCC1(O)CC(=O)OCc2c1cc1n(c2=O)Cc2c-1nc1ccccc1c2/C=N/OC(C)(C)C (racemic)
IC50 (NCI-H460 [1]): 36.8 nM
Activity (Mus musculus [9]): Non-toxic
inhibition in vivo at 12 mg/kg (MKN-28 [10]): 81%
Activity (Mus musculus [11]): Non-toxic
Activity (Mus musculus [12]): Non-toxic
MTD [13]: 12 mg/kg
LCK (PANC-1 [14]): 1.6
Activity (Mus musculus [15]): 2%
IC50 (HT-29 [4]): 41 nM
Activity (Mus musculus [16]): Non-toxic
Activity (Mus musculus [17]): Non-toxic
Activity (Mus musculus [18]): 21%
Activity (Mus musculus [19]): 18%
Activity (Mus musculus [20]): 16%
IC50 (HT-29 [5]): 560 nM
LCK [21]: 1.3
inhibition in vivo at 15 mg/kg ([21]; Homo sapiens, CoBa): 95%
Activity (Mus musculus [22]): 0%
LCK (PANC-1 [23]): 1.4
inhibition in vivo at 14 mg/kg (PANC-1 [23]; Mus musculus, PANC-1): 99%
inhibition in vivo at 3 mg/kg (MKN-28 [24]): 71%
Ratio IC50 (HT-29 [7]): 14
inhibition in vivo at 6 mg/kg (MKN-28 [25]): 47%
Activity (Mus musculus [26]): 0%
Activity (Mus musculus [27]): 5%

Compound: CC[C@@]1(O)C(=O)OCc2c1cc1n(c2=O)Cc2c-1nc1ccccc1c2/C=N/OCc1ccccc1
IC50 (NCI-H460 [1]): 30 nM
IC50 (HT-29 [4]): 56 nM
IC50 (HT-29 [5]): 42 nM
Ratio IC50 (HT-29 [7]): 0.75

Compound: CC[C@@]1(O)CC(=O)OCc2c1cc1n(c2=O)Cc2cc3ccccc3nc2-1 [HOMOCAMPTOTHECIN]
IC50 (NCI-H460 [1]): 49.6 nM
IC50 (HT-29 [4]): 440 nM
IC50 (HT-29 [5]): 8550 nM
Ratio IC50 (HT-29 [7]): 19

— ChEMBL document CHEMBL1145627, “E-ring-modified 7-oxyiminomethyl camptothecins: Synthesis and preliminary in vitro and in vivo biological evaluation” (Bioorg Med Chem Lett, 2008)
